Data from ChEMBL document CHEMBL1681705, “Optimisation of ITK inhibitors through successive iterative design cycles” (Bioorg Med Chem Lett, 2011).

Legend:
[1] = biological target: T1, Tyrosine-protein kinase ITK/TSK (Homo sapiens) (UniProt Q08881); assay: Inhibition of Itk at 1 uM; values are per cent of control
T1 sequence (whole entry): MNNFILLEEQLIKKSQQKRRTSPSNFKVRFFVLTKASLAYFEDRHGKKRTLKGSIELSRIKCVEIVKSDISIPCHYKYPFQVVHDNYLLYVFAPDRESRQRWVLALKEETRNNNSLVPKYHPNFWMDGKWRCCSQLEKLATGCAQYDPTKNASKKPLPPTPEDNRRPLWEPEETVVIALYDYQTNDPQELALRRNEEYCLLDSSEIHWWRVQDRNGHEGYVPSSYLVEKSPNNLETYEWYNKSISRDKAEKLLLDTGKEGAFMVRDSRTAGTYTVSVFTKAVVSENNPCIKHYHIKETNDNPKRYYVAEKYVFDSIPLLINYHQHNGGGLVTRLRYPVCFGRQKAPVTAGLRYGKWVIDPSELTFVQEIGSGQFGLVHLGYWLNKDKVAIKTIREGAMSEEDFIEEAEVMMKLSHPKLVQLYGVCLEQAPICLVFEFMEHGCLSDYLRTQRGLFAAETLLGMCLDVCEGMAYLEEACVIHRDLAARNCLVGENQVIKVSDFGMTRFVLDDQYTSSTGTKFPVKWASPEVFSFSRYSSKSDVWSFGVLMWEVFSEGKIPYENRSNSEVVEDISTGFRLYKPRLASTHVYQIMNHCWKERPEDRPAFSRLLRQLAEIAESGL

[2] = biological target: RAC-alpha serine/threonine-protein kinase (Homo sapiens) (UniProt P31749); assay: Inhibition of PKBalpha at 0.1 uM; values are per cent of control
Sequence of RAC-alpha serine/threonine-protein kinase (Homo sapiens) (P31749 whole entry): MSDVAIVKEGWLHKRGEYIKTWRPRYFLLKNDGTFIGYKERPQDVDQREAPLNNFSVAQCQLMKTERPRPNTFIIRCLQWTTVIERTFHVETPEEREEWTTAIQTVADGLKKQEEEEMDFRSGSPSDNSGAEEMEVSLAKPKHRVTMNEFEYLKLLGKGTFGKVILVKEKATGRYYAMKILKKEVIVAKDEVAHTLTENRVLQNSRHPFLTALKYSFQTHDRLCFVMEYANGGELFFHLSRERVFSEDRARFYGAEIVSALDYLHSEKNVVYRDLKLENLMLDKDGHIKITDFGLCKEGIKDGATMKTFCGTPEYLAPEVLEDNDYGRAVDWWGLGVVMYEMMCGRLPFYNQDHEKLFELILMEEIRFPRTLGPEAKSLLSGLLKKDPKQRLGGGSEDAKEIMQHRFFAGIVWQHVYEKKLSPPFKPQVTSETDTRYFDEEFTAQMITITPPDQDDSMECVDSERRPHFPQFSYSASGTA

[3] = biological target: T2, Ephrin type-A receptor 1 (Homo sapiens) (UniProt P21709); assay: Inhibition of EphA1 at 1 uM; values are per cent of control
T2 sequence (whole entry): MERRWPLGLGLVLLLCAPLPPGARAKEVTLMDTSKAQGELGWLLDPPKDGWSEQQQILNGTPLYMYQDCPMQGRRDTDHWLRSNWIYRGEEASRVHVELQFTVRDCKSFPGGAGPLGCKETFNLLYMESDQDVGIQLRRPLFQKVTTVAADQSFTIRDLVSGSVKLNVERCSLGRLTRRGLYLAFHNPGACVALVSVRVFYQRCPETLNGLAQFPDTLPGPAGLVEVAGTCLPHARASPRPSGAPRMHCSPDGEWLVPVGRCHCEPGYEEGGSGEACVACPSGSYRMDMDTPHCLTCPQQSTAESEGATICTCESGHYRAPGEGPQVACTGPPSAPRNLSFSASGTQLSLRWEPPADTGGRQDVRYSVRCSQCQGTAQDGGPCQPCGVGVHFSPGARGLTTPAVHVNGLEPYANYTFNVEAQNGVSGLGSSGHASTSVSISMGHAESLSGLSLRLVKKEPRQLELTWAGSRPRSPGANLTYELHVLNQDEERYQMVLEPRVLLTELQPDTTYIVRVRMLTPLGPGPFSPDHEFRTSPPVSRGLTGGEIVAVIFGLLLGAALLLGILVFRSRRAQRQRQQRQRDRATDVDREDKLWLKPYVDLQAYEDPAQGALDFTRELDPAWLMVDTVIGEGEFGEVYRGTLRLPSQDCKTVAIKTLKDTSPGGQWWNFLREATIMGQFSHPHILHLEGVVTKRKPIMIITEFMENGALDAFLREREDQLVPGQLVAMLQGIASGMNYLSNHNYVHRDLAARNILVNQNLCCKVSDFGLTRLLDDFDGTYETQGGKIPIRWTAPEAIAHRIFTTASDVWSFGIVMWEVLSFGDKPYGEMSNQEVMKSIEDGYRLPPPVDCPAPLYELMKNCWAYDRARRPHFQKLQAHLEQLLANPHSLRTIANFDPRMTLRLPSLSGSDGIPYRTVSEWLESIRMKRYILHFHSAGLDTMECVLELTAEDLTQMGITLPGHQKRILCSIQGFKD

[4] = biological target: Interleukin-1 receptor-associated kinase 1 (Homo sapiens) (UniProt P51617); assay: Inhibition of IRAK1 at 1 uM
Sequence of Interleukin-1 receptor-associated kinase 1 (Homo sapiens) (P51617 whole entry, looked up): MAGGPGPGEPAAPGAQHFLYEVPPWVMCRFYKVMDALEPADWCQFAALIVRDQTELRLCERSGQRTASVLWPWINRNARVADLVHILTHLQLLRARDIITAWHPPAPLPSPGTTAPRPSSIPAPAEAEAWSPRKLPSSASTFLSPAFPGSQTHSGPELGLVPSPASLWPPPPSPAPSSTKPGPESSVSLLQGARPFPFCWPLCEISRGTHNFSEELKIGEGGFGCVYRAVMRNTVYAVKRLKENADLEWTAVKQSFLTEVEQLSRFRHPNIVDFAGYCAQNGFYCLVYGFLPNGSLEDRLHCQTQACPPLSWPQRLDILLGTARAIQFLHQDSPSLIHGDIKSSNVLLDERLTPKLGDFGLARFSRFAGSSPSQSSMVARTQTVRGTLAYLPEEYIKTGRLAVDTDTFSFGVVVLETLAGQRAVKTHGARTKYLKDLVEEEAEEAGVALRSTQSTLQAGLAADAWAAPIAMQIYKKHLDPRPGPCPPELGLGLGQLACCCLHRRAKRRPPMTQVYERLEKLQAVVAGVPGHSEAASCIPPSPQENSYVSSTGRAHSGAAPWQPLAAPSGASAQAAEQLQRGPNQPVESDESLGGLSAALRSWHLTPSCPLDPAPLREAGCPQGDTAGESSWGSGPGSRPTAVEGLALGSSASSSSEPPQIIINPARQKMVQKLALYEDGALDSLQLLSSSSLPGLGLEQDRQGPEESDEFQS
Outline: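 Single-point profiling in a panel of 108 kinases. Each selected inhibitor was tested at two concentrations, 0.1 and 1.0 micromolar. Values are reported as inhibition at each concentration.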

[5] = biological target: Serine/threonine-protein kinase pim-1 (Homo sapiens) (UniProt P11309); assay: Inhibition of Pim-1 at 0.1 uM; values are per cent of control
Sequence of Serine/threonine-protein kinase pim-1 (Homo sapiens) (P11309 whole entry, looked up): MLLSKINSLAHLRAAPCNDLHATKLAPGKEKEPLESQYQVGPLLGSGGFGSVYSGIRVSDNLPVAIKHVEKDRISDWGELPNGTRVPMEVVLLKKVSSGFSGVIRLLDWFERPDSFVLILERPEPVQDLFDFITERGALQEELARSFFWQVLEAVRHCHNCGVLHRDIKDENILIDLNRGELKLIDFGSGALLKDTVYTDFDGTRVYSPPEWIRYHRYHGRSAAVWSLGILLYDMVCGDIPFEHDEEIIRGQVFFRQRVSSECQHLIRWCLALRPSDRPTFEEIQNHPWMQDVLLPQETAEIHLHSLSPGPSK

[6] = biological target: T3, Protein kinase C epsilon type (Homo sapiens) (UniProt Q02156); assay: Inhibition of PKCepsilon at 0.1 uM; values are per cent of control
T3 sequence (whole entry): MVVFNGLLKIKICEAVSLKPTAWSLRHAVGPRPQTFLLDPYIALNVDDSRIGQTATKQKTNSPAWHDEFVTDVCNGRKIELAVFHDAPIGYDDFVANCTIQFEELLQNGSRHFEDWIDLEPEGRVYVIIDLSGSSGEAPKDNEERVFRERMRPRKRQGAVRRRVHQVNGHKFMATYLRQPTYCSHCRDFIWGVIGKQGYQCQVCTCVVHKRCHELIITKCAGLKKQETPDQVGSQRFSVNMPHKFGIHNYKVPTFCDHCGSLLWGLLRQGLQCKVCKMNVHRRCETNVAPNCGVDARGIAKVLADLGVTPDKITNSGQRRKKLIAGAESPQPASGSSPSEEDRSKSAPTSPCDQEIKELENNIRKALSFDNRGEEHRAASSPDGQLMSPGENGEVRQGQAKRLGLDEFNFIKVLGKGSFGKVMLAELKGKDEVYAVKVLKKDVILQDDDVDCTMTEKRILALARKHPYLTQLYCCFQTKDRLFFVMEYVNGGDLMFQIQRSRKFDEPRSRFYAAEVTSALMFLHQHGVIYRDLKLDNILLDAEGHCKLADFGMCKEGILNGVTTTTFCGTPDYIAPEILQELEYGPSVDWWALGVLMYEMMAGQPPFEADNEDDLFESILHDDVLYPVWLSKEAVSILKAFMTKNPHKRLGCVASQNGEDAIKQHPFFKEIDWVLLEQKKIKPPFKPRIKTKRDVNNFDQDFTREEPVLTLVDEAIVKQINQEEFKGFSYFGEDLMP

[7] = biological target: Macrophage colony-stimulating factor 1 receptor (Homo sapiens) (UniProt P07333); assay: Inhibition of Fms at 0.1 uM; values are per cent of control
Sequence of Macrophage colony-stimulating factor 1 receptor (Homo sapiens) (P07333 whole entry): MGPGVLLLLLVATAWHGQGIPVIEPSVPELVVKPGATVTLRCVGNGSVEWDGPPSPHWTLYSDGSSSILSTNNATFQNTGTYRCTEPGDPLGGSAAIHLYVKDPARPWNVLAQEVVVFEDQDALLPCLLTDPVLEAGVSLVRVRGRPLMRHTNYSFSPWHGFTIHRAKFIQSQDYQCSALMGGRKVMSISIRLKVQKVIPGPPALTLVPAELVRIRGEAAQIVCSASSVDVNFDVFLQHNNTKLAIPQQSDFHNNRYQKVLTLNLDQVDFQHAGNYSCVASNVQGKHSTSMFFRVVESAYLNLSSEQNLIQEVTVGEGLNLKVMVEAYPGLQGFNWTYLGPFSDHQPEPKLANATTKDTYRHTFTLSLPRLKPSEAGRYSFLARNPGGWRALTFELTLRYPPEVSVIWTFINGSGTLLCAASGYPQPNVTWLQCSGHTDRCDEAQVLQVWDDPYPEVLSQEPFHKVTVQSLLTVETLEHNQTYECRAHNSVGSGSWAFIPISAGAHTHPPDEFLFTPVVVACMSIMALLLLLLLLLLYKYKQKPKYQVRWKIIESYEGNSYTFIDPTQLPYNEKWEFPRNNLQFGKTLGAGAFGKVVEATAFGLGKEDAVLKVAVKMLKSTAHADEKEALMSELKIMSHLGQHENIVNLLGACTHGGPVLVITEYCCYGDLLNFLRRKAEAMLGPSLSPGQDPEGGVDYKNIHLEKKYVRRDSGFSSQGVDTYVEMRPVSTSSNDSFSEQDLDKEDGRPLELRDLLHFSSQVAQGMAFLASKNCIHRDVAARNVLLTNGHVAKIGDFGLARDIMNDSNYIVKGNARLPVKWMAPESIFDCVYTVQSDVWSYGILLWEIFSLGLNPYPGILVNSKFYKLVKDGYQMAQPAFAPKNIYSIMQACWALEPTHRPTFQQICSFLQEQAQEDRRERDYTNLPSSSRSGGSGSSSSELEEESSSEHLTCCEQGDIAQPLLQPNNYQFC

In the case of `Cc1ccc2cc(-c3n[nH]c4ccc(NC5CCNC5)cc34)[nH]c2c1` (centres undefined), the residual activity [1] is reported as 2%, the residual activity [2] is reported as 95% and the residual activity [3] is reported as 5%. For the same compound, the inhibition [4] was 7%, the residual activity [5] was 100% and the residual activity [6] was 30%. It also gave a residual activity [7] of 57%.

Compound `Cc1ccc2cc(-c3n[nH]c4ccc(NC5CCN(Cc6ccccc6)CC5)cc34)[nH]c2c1` has a residual activity [1] of 7%, a residual activity [2] of 96% and a residual activity [3] of 12%. It also gave an inhibition [4] of 9%, a residual activity [5] of 106% and a residual activity [6] of 86%. The residual activity [7] was 60%.
